The subject of test [1] is PC-3. The test can be described thus: Induction of apoptosis in human PC3 cells assessed as condensed and fragmented chromatin at IC50 after 48 hrs by acridine orange/ethidium bromide staining-based fluorescence microscopic analysis. It is filed as functional, cell-based.
Test [2] concerns the target T1, CDK6/cyclin D1 (Homo sapiens) (UniProt P24385+Q00534). The experiment in a line: Inhibition of CDK6/cyclin D1 (unknown origin) at 1 uM after 20 to 30 mins by scintillation counting analysis relative to control. The format is protein-complex assay.
Test [3] deals with PC-3. The test can be described thus: Induction of apoptosis in human PC3 cells assessed as condensed and fragmented chromatin at IC50 after 24 hrs by acridine orange/ethidium bromide staining-based fluorescence microscopic analysis. It is filed as functional, cell-based.
Test [4] concerns PC-3. The experiment in a line: Cell cycle arrest in human PC3 cells assessed as reduction in accumulation at G2/M phase at IC50 after 24 hrs by propidium iodide staining-based flow cytometric analysis. It is filed as functional. In general terms: In flow cytometry, cells or beads pass a laser one at a time.
The subject of test [5] is PC-3. The test can be described thus: Upregulation of p21 protein level in human PC3 cells at IC50 after 48 hrs by Western blotting analysis relative to control. The format is functional. On the technique in general: A western blot detects proteins with antibodies after separation by electrophoresis.
Test [6] concerns PC-3. The experiment in a line: Cytotoxicity against human PC3 cells after 48 hrs by sulforhodamine B assay. The conditions noted are these: PC-3, 48 h. The format is functional, cell-based. The gist of the method: (§1)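 Exponentially growing cells harvested with 0.25% trypsin-EDTA, seeded at 1000–2000 cells/well in supplemented DMEM, left 24 h, then exposed 48 h to a concentration series; 5-fluorouracil as reference. Fixed with 10% TCA 1 h at 4 °C, stained 10 min with 0.4% SRB in 1% acetic acid, dye solubilized in Tris-HCl, OD read at 564 nm. IC50 from Boltzmann sigmoidal nonlinear fit; means of at least three experiments.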
For orientation: In SRB staining, fixed cells bind dye roughly in proportion to their protein.

For another test, the system named is HepG2. The test can be described thus: Cytotoxicity against human HepG2 cells after 48 hrs by sulforhodamine B assay. The format is functional, cell-based. The conditions noted are these: HepG2, 48 h. Put shortly: as §1
Test [7] relates to PC-3. The experiment in a line: Cell cycle arrest in human PC3 cells assessed as increase in accumulation at pre-G phase at IC50 after 48 hrs by propidium iodide staining-based flow cytometric analysis. The format is functional.
For another test, the system named is MCF7. The experiment in a line: Cytotoxicity against human MCF7 cells after 48 hrs by sulforhodamine B assay. The conditions noted are these: MCF7, 48 h. It is filed as functional, cell-based. The gist of the method: as §1
Test [8] relates to PC-3. The experiment in a line: Upregulation of p21 protein level in human PC3 cells at IC50 after 48 hrs by immunocytochemical analysis. It is filed as functional, cell-based.
Test [9] has as its system A549. The experiment in a line: Cytotoxicity against human A549 cells after 48 hrs by sulforhodamine B assay. It is filed as functional, cell-based. Particulars: A549, 48 h. The gist of the method: as §1
Test [10] relates to PC-3. The experiment in a line: Cell cycle arrest in human PC3 cells assessed as reduction in accumulation at S phase at IC50 after 24 hrs by propidium iodide staining-based flow cytometric analysis. It is filed as functional.
Test [11] concerns PC-3. The test can be described thus: Induction of apoptosis in human PC3 cells assessed as increase in caspase-3 level at IC50 uM after 24 hrs by sandwich enzyme immunoassay relative to control. It is filed as functional.
The test system of test [12] is PC-3. The experiment in a line: Induction of apoptosis in human PC3 cells assessed as increase in caspase-3 level at IC50 uM after 48 hrs by sandwich enzyme immunoassay relative to control. It is filed as functional.
Test [13] concerns PC-3. The test can be described thus: Induction of apoptosis in human PC3 cells assessed as wrinkled cells at IC50 after 24 hrs by acridine orange/ethidium bromide staining-based fluorescence microscopic analysis. It is filed as functional, cell-based.
The subject of test [14] is PC-3. The test can be described thus: Cell cycle arrest in human PC3 cells assessed as accumulation at G0/G1 phase at IC50 after 24 hrs by propidium iodide staining-based flow cytometric analysis. It is filed as functional.
Test [15] concerns the target Cyclin-dependent kinase 4/cyclin D1 (Homo sapiens) (UniProt P11802+P24385). The experiment in a line: Inhibition of CDK4/cyclin D1 (unknown origin) at 10 uM after 20 to 30 mins by scintillation counting analysis relative to control. The format is protein-complex assay.
The target of test [16] is T1, CDK6/cyclin D1 (Homo sapiens). The experiment in a line: Inhibition of CDK6/cyclin D1 (unknown origin) at 10 uM after 20 to 30 mins by scintillation counting analysis relative to control. The format is protein-complex assay.
In test [17] the test system is A549. The test can be described thus: Ratio of 5-fluorouracil IC50 to compound IC50 for human A549 cells. The format is functional.

The source made the active and inactive calls. The calls are words filed in the database; no cut-off is given here.

For the compound `CC(=O)c1nn(-c2ccc(S(N)(=O)=O)cc2)c2nc3nc(-c4cccs4)cc(-c4ccccc4)c3c(=O)n12`, the result in the test with PC-3 [1], in the test on PC-3 [3], in the test with PC-3 [4], with PC-3 [7], with PC-3 [8] and in the test on PC-3 [10] was Active. Besides, the result with PC-3 [13] and in the test on PC-3 [14] was Active. Moreover, the inhibition (as a rule, the share of the control response that was lost under treatment) in test [2] was 2%; in [15], 5%; in test [16], 1%. In addition, the “fold change (FC)” value was 1.7 in the test on PC-3 [5], 1.5 in the test with PC-3 [11] and 2 in the test on PC-3 [12]. In addition, the IC50 (commonly the concentration at which inhibition is half-maximal) with PC-3 [6] worked out at 0.36 µM; with HepG2, 56.6 µM; in the test on MCF7 it was 38 µM; in the test on A549 [9], 0.41 µM. The “Ratio IC50” value in the test with A549 [17] was 10.
For the compound `CC(=O)c1nn(-c2ccc(F)cc2)c2nc3nc(-c4cccs4)cc(-c4ccccc4)c3c(=O)n12`, the IC50 amounted to 35.9 µM in the test on PC-3 [6] and 39.1 µM with A549 [9].
Regarding `O=c1[nH]c(N/N=C/c2ccccc2)nc2nc(-c3cccs3)cc(-c3ccccc3)c12`, the IC50 in the test on PC-3 [6] came out at 26.8 µM; with A549 [9] it was 32.1 µM.
In the same order, the values of `O=c1c2c(-c3ccccc3)cc(-c3cccs3)nc2nc2[nH]ncn12` are 11.7 µM and 21.7 µM.
`CCOC(=O)c1nn(-c2ccc(Cl)cc2)c2nc3nc(-c4cccs4)cc(-c4ccccc4)c3c(=O)n12`: the values for the IC50 in the test with PC-3 [6] and in the test on A549 [9] were 37.4 µM and 72.6 µM, respectively.
In the same order, the values of `CC(=O)c1nn(-c2ccccc2)c2nc3nc(-c4cccs4)cc(-c4ccccc4)c3c(=O)n12` are 32.3 µM and 58.3 µM.
In the same order, the values of `O=c1[nH]c(N/N=C/c2ccc(F)cc2)nc2nc(-c3cccs3)cc(-c3ccccc3)c12` are 1.54 µM and 3.36 µM.
The corresponding values for `Cc1ccc(/C=N/Nc2nc3nc(-c4cccs4)cc(-c4ccccc4)c3c(=O)[nH]2)cc1` are 0.63 µM and 56.6 µM.
Consider `O=c1c2c(-c3ccccc3)cc(-c3cccs3)nc2nc2[nH][nH]c(=S)n12`, for which the half-maximal inhibitory concentration (IC50) was determined as 32.4 µM in the test with PC-3 [6] and 54.1 µM with A549 [9].
In the same order, the values of `CCOC(=O)c1nn(-c2ccccc2)c2nc3nc(-c4cccs4)cc(-c4ccccc4)c3c(=O)n12` are 33.6 µM and 26.6 µM.
As for `O=c1[nH][nH]c2nc3nc(-c4cccs4)cc(-c4ccccc4)c3c(=O)n12`, the values for the IC50 in the test on PC-3 [6] and in the test with A549 [9] were 12.7 µM and 14.7 µM, respectively.
The corresponding values for `CC(=O)c1nn(-c2ccc(C)cc2)c2nc3nc(-c4cccs4)cc(-c4ccccc4)c3c(=O)n12` are 16.9 µM and 19.3 µM.
In the same order, the values of `CCOC(=O)c1nn(-c2ccc(C)cc2)c2nc3nc(-c4cccs4)cc(-c4ccccc4)c3c(=O)n12` are 33.3 µM and 37.8 µM.
In the same order, the values of `COc1ccc(/C=N/Nc2nc3nc(-c4cccs4)cc(-c4ccccc4)c3c(=O)[nH]2)cc1` are 18.2 µM and 18.7 µM.
For the compound `Cc1n[nH]c2nc3nc(-c4cccs4)cc(-c4ccccc4)c3c(=O)n12`, the IC50 in the test with PC-3 [6] was found to be 83.9 µM; in the test on A549 [9], 55.5 µM.
In the same order, the values of `Nc1n[nH]c2nc3nc(-c4cccs4)cc(-c4ccccc4)c3c(=O)n12` are 12.3 µM and 43.7 µM.
In the same order, the values of `O=c1[nH]c(N/N=C/c2ccc(Cl)cc2)nc2nc(-c3cccs3)cc(-c3ccccc3)c12` are 23.8 µM and 40.8 µM.
The corresponding values for `COc1ccc(-n2nc(C(C)=O)n3c(=O)c4c(-c5ccccc5)cc(-c5cccs5)nc4nc23)cc1` are 19.5 µM and 24.6 µM.
Regarding `CCOC(=O)c1nn(-c2ccc(S(N)(=O)=O)cc2)c2nc3nc(-c4cccs4)cc(-c4ccccc4)c3c(=O)n12`, the IC50 came out at 7.15 µM in the test on PC-3 [6] and 16.4 µM in the test with A549 [9].
With `CC(=O)c1nn(-c2ccc(Cl)cc2)c2nc3nc(-c4cccs4)cc(-c4ccccc4)c3c(=O)n12`, the figures for the IC50 in the test on PC-3 [6] and in the test on A549 [9] were 22.9 µM and 30.6 µM, respectively.
On to `O=c1[nH]cc(F)c(=O)[nH]1` [FLUOROURACIL], for which the IC50 in the test on PC-3 [6] was found to be 12 µM; with A549 [9], 4.21 µM.
